What all share (format): functional
Assay [1] relates to Radical scavenging activity. The experiment in a line: Antioxidant activity assessed as DPPH free radical scavenging activity. In outline:
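DPPH free-radical scavenging assay run on purified isolates with 400 µM DPPH. IC50 (µM) reported as the concentration giving half-maximal radical scavenging.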
For orientation: DPPH is a stable violet radical that fades when it is reduced.

Assay [2] deals with MCF7. In words: Stimulation of cell proliferation in human MCF7 cells assessed as cell viability at 14 uM after 4 days relative to control. In outline: (§1)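 MCF-7 cells grown in DMEM with 10% FBS at 37 °C and 5% CO2. Before seeding they were passaged at least twice in phenol red-free DMEM with 2 mM L-glutamine and 5% charcoal-stripped serum, then washed twice with PBS. Cells were seeded at 2 × 10^4 per well, allowed 24 h to attach, then given fresh medium with compound. After 4 days attached viable cells were Coulter-counted relative to untreated cells.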

Assay [3] deals with MCF7. In words: Stimulation of cell proliferation in human MCF7 cells assessed as cell viability at 16.8 uM after 4 days relative to control. The procedure, abridged: as §1
Assay [4] concerns MCF7. In words: Stimulation of cell proliferation in human MCF7 cells assessed as cell viability at 3.7 nM after 4 days relative to control. In outline:
as §1

Assay [5] concerns MCF7. In words: Stimulation of cell proliferation in human MCF7 cells assessed as cell viability at 10 uM after 4 days relative to control. The procedure, abridged: as §1
Assay [6] deals with MCF7. In words: Cytotoxicity against human MCF7 cells at 30 uM. Particulars: read-out: GI. In outline:
as §1

By IC50 is commonly meant the concentration that gives 50% inhibition.

For `O=C1OCC(O)(C(=O)c2ccc(O)c(O)c2)/C1=C\c1ccc(O)c(O)c1` (stereo unspecified) [ACTAEALACTONE], the IC50 in assay [1] was 26 µM. Moreover, the “fold change (FC)” value with MCF7 [2] amounted to 1.24. For the compound `O=C1OC[C@H](Cc2cccc(O)c2)[C@H]1Cc1cccc(O)c1` [ENTEROLACTONE], the “fold change (FC)” value with MCF7 [3] is on record as 1.84. As for `COc1ccc(/C=C/C(=O)O[C@H](C(=O)O)[C@](O)(Cc2ccc(O)c(O)c2)C(=O)O)cc1O` [CIMICIFUGIC ACID B], the IC50 in assay [1] stood at 21 µM.

Take `O=C(O)c1cc(O)c(O)c(O)c1` [GALLIC ACID]: the IC50 in assay [1] worked out at 29.9 µM. For `C[C@]12CC[C@@H]3c4ccc(O)cc4CC[C@H]3[C@@H]1CC[C@@H]2O` [ESTRADIOL], the “fold change (FC)” value in the assay with MCF7 [4] was determined as 3.6.

For the compound `COc1cc(/C=C/C(=O)O[C@H](C(=O)O)[C@](O)(Cc2ccc(O)c(O)c2)C(=O)O)ccc1O` [CIMICIFUGIC ACID A], the IC50 in assay [1] was 12 µM. Still for that read-out and setting: the figure for `O=C(/C=C/c1ccc(O)c(O)c1)O[C@H](C(=O)O)[C@](O)(Cc1ccc(O)c(O)c1)C(=O)O` [FUKINOLIC ACID] is 23 µM. For `COc1ccc(/C=C/C(=O)O[C@H](C(=O)O)[C@](O)(Cc2ccc(O)c(O)c2)C(=O)O)cc1OC` [CIMICIFUGIC ACID G], the IC50 in assay [1] turned out to be 37 µM. The “fold change (FC)” value in the assay with MCF7 [5] is reported as 1.14. The inhibition of growth at 30 µM with MCF7 [6] is 32%.

Values taken from ChEMBL document CHEMBL1157267, “Polyphenolic constituents of Actaea racemosa” (J Nat Prod, 2006).
